Measured values reported in ChEMBL document CHEMBL4422659, “Discovery of novel 4-phenyl-2-(pyrrolidinyl)nicotinamide derivatives as potent Nav1.1 activators” (Bioorg Med Chem Lett, 2019).
One block for each compound: values may come before it.

Tests used:
[1] = target: Sodium channel protein type 1 subunit alpha (Homo sapiens) (UniProt P35498); test: Activation of human Nav1.1 expressed in T-Rex-CHO cells assessed as change in decay time constant of channel currents at 3 uM at holding potential of -120 mV by automated patch-clamp electrophysiology assay relative to control; type: cell-based
Outline: (§1)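 Human Nav1.1 stably expressed in CHO cells; inactivation current decay time constant (tau) measured on IonWorks automated patch platform; tau given as % of control; mean of N=5 unless noted, standard deviation reported.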

[2] = target: Sodium channel protein type 1 subunit alpha (Homo sapiens) (UniProt P35498); test: Activation of human Nav1.1 expressed in T-Rex-CHO cells assessed as change in decay time constant of channel currents at 10 uM at holding potential of -120 mV by automated patch-clamp electrophysiology assay relative to control; type: cell-based; outline: as §1
[3] = target: Sodium channel protein type 1 subunit alpha (Homo sapiens) (UniProt P35498); test: Activation of human Nav1.1 expressed in T-Rex-CHO cells assessed as change in decay time constant of channel currents at 1 uM at holding potential of -120 mV by automated patch-clamp electrophysiology assay relative to control; type: cell-based; outline: as §1
[4] = target: Sodium channel protein type 1 subunit alpha (Homo sapiens) (UniProt P35498); test: Activation of human Nav1.1 expressed in T-Rex-CHO cells assessed as change in decay time constant of channel currents at 0.3 uM at holding potential of -120 mV by automated patch-clamp electrophysiology assay relative to control; type: cell-based; outline: as §1
[5] = target: Sodium channel protein type 1 subunit alpha (Homo sapiens) (UniProt P35498); test: Activation of human Nav1.1 expressed in T-Rex-CHO cells assessed as change in decay time constant of channel currents at 3 uM by Q-patch assay relative to control; type: cell-based
Outline: (§2)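 Human Nav1.1 in CHO cells, Q-patch automated patch clamp; current decay time constant (tau) and top current ratio expressed as % of control; mean of N=4 unless noted, standard deviation reported.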

[6] = target: Sodium channel protein type 1 subunit alpha (Homo sapiens) (UniProt P35498); test: Activation of human Nav1.1 expressed in T-Rex-CHO cells assessed as change in decay time constant of channel currents at 1 uM by Q-patch assay relative to control; type: cell-based; outline: as §2
[7] = target: Sodium channel protein type 1 subunit alpha (Homo sapiens) (UniProt P35498); test: Activation of human Nav1.1 expressed in T-Rex-CHO cells assessed as change in top peak current at 10 uM by Q-patch assay relative to control; type: cell-based; outline: as §2
[8] = target: Sodium channel protein type 1 subunit alpha (Homo sapiens) (UniProt P35498); test: Activation of human Nav1.1 expressed in T-Rex-CHO cells assessed as change in top peak current at 3 uM by Q-patch assay relative to control; type: cell-based; outline: as §2
[9] = target: Sodium channel protein type 1 subunit alpha (Homo sapiens) (UniProt P35498); test: Activation of human Nav1.1 expressed in T-Rex-CHO cells assessed as change in decay time constant of channel currents at 10 uM by Q-patch assay relative to control; type: cell-based; outline: as §2
[10] = 1-octanol/water partition co-efficient, log D of the compound at pH 7.4 by chromatographic analysis; type: physicochemical
[11] = target: Sodium channel protein type 1 subunit alpha (Homo sapiens) (UniProt P35498); test: Activation of human Nav1.1 expressed in T-Rex-CHO cells assessed as change in decay time constant of channel currents at 30 uM at holding potential of -120 mV by automated patch-clamp electrophysiology assay relative to control; type: cell-based; outline: as §1
[12] = Aqueous solubility of compound at pH 6.8 by UV absorbance method; type: physicochemical; conditions: buffer
Outline: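 Solubility determined at pH 6.8.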

[13] = target: Sodium channel protein type 1 subunit alpha (Homo sapiens) (UniProt P35498); test: Activation of human Nav1.1 expressed in T-Rex-CHO cells assessed as change in top peak current at 1 uM by Q-patch assay relative to control; type: cell-based; outline: as §2
[14] = target: Sodium channel protein type 1 subunit alpha (Homo sapiens) (UniProt P35498); test: Activation of human Nav1.1 expressed in T-Rex-CHO cells assessed as change in decay time constant of channel currents at 0.3 uM by Q-patch assay relative to control; type: cell-based; outline: as §2
[15] = Ratio of drug level in brain to plasma in mouse at 30 mg/kg, ip measured at 1 hr by LC-MS/MS analysis; type: ADME, organism-based; conditions: brain and plasma
Outline: (§3)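 Mice dosed 30 mg/kg intraperitoneally; plasma and brain levels measured 1 h post-dose; brain/plasma ratio computed from total concentrations in brain and plasma.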

[16] = target: Sodium channel protein type 3 subunit alpha (Homo sapiens) (UniProt Q9NY46); test: Activation of human Nav1.3 expressed in CHO cells assessed as change in decay time constant of channel currents at 1 uM at holding potential of -120 mV by automated patch-clamp electrophysiology assay relative to control; type: cell-based
[17] = target: Sodium channel protein type 2 subunit alpha (Homo sapiens) (UniProt Q99250); test: Activation of human Nav1.2 expressed in T-Rex-CHO cells assessed as change in peak current at 1 uM by Q-patch assay relative to control; type: cell-based
[18] = target: Sodium channel protein type 3 subunit alpha (Homo sapiens) (UniProt Q9NY46); test: Activation of human Nav1.3 expressed in CHO cells assessed as change in peak current at 1 uM by Q-patch assay relative to control; type: cell-based
[19] = target: Sodium channel protein type 8 subunit alpha (Homo sapiens) (UniProt Q9UQD0); test: Activation of human Nav1.6 expressed in T-Rex-CHO cells assessed as change in decay time constant of channel currents at 1 uM at holding potential of -120 mV by automated patch-clamp electrophysiology assay relative to control; type: cell-based
[20] = target: Sodium channel protein type 1 subunit alpha (Homo sapiens) (UniProt P35498); test: Activation of human Nav1.1 expressed in T-Rex-CHO cells assessed as change in decay time constant of channel currents at 0.03 uM by Q-patch assay relative to control; type: cell-based; outline: as §2
[21] = Drug uptake in mouse brain at 30 mg/kg, ip measured at 1 hr by LC-MS/MS analysis; type: ADME, organism-based; conditions: read-out: Drug uptake; outline: as §3
[22] = target: Sodium channel protein type 1 subunit alpha (Homo sapiens) (UniProt P35498); test: Activation of human Nav1.1 expressed in T-Rex-CHO cells assessed as change in decay time constant of channel currents at 0.1 uM by Q-patch assay relative to control; type: cell-based; outline: as §2
[23] = Drug uptake in mouse plasma at 30 mg/kg, ip measured at 1 hr by LC-MS/MS analysis; type: ADME, organism-based; outline: as §3
[24] = Fraction unbound in mouse brain at 30 mg/kg, ip measured at 1 hr by LC-MS/MS analysis; type: ADME, organism-based
Outline: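 Brain protein binding ratio determined for brain exposure study in mice given 30 mg/kg i.p., sampled at 1 h.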

[25] = target: Sodium channel protein type 8 subunit alpha (Homo sapiens) (UniProt Q9UQD0); test: Activation of human Nav1.6 expressed in T-Rex-CHO cells assessed as change in peak current at 1 uM by Q-patch assay relative to control; type: cell-based
[26] = test system: human MDR1; test: Efflux ratio of permeability across pig LLC-PK1 cells expressing human MDR1 at 1 uM after 1 hr by LC-MS/MS analysis; type: ADME, cell-based, Sus scrofa
Outline: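 Efflux ratio measured in LLC-PK1 cells over-expressing human MDR1, substrate at 1 μM.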

[27] = target: T1, Sodium channel protein type 5 subunit alpha (Homo sapiens, UniProt Q14524); test: Activation of human Nav1.5 expressed in T-Rex-CHO cells assessed as change in decay time constant of channel currents at 1 uM at holding potential of -120 mV by automated patch-clamp electrophysiology assay relative to control; type: cell-based
[28] = target: Sodium channel protein type 2 subunit alpha (Homo sapiens) (UniProt Q99250); test: Activation of human Nav1.2 expressed in T-Rex-CHO cells assessed as change in decay time constant of channel currents at 1 uM at holding potential of -120 mV by automated patch-clamp electrophysiology assay relative to control; type: cell-based
[29] = Free drug level in mouse brain at 30 mg/kg, ip measured at 1 hr by LC-MS/MS analysis; type: ADME, organism-based; conditions: in vivo
Outline: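 Free brain concentration derived from total brain level 1 h after 30 mg/kg i.p. in mice and the brain protein binding ratio.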

[30] = target: T1, Sodium channel protein type 5 subunit alpha; test: Activation of human Nav1.5 expressed in T-Rex-CHO cells assessed as change in peak current at 1 uM by Q-patch assay relative to control; type: cell-based

Sodium channel protein type 8 subunit alpha (Homo sapiens), sequence (Q9UQD0 whole entry, looked up): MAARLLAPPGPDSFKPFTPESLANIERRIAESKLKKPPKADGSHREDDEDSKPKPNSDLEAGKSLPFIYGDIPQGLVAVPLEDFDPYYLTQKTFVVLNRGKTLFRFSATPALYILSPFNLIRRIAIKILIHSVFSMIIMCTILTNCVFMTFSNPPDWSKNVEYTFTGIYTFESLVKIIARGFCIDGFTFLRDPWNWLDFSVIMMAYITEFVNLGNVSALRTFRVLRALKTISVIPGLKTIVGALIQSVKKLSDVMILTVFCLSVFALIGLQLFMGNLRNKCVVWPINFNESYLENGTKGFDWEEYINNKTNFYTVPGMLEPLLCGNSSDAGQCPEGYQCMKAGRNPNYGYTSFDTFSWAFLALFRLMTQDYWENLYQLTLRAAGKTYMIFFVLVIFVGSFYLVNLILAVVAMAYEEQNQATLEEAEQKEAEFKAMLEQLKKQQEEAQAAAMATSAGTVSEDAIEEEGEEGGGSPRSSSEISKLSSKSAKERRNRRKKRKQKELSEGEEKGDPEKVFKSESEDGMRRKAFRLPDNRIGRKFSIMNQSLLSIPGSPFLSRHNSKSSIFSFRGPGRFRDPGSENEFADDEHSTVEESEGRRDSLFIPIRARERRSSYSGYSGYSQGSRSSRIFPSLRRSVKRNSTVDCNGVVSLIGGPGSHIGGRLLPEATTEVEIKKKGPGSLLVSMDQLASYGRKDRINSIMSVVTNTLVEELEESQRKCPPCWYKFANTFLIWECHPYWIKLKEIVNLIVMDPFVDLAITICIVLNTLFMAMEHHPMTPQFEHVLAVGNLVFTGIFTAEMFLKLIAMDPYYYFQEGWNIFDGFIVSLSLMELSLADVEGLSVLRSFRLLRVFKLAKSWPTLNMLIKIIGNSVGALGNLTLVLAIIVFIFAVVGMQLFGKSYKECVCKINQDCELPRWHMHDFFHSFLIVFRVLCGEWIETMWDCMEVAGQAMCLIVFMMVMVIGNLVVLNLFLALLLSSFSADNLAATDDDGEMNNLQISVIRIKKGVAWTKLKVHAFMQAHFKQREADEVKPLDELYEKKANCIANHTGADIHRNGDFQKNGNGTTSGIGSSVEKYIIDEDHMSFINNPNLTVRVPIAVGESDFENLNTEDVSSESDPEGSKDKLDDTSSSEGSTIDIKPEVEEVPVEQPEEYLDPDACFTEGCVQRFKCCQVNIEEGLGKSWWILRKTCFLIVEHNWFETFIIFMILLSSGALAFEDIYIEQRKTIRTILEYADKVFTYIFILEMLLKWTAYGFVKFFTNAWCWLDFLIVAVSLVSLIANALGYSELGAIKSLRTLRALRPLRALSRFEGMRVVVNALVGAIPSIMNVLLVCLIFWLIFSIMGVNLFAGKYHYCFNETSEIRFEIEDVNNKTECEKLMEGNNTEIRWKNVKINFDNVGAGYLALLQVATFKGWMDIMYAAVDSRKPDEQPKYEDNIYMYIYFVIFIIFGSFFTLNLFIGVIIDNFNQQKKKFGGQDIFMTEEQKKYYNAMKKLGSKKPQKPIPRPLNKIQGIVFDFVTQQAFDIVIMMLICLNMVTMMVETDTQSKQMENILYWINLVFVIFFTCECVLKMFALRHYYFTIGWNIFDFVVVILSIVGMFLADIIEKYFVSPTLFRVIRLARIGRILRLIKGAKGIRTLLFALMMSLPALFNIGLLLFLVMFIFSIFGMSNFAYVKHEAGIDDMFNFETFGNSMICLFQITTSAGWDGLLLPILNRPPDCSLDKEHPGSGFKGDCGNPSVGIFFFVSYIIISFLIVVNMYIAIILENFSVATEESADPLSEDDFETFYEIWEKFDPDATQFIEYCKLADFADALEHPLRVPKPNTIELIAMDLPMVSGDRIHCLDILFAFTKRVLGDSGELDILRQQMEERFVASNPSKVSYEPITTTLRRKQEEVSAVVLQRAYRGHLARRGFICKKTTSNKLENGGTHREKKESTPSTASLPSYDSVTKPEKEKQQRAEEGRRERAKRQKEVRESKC
T1 sequence (Q14524 whole entry): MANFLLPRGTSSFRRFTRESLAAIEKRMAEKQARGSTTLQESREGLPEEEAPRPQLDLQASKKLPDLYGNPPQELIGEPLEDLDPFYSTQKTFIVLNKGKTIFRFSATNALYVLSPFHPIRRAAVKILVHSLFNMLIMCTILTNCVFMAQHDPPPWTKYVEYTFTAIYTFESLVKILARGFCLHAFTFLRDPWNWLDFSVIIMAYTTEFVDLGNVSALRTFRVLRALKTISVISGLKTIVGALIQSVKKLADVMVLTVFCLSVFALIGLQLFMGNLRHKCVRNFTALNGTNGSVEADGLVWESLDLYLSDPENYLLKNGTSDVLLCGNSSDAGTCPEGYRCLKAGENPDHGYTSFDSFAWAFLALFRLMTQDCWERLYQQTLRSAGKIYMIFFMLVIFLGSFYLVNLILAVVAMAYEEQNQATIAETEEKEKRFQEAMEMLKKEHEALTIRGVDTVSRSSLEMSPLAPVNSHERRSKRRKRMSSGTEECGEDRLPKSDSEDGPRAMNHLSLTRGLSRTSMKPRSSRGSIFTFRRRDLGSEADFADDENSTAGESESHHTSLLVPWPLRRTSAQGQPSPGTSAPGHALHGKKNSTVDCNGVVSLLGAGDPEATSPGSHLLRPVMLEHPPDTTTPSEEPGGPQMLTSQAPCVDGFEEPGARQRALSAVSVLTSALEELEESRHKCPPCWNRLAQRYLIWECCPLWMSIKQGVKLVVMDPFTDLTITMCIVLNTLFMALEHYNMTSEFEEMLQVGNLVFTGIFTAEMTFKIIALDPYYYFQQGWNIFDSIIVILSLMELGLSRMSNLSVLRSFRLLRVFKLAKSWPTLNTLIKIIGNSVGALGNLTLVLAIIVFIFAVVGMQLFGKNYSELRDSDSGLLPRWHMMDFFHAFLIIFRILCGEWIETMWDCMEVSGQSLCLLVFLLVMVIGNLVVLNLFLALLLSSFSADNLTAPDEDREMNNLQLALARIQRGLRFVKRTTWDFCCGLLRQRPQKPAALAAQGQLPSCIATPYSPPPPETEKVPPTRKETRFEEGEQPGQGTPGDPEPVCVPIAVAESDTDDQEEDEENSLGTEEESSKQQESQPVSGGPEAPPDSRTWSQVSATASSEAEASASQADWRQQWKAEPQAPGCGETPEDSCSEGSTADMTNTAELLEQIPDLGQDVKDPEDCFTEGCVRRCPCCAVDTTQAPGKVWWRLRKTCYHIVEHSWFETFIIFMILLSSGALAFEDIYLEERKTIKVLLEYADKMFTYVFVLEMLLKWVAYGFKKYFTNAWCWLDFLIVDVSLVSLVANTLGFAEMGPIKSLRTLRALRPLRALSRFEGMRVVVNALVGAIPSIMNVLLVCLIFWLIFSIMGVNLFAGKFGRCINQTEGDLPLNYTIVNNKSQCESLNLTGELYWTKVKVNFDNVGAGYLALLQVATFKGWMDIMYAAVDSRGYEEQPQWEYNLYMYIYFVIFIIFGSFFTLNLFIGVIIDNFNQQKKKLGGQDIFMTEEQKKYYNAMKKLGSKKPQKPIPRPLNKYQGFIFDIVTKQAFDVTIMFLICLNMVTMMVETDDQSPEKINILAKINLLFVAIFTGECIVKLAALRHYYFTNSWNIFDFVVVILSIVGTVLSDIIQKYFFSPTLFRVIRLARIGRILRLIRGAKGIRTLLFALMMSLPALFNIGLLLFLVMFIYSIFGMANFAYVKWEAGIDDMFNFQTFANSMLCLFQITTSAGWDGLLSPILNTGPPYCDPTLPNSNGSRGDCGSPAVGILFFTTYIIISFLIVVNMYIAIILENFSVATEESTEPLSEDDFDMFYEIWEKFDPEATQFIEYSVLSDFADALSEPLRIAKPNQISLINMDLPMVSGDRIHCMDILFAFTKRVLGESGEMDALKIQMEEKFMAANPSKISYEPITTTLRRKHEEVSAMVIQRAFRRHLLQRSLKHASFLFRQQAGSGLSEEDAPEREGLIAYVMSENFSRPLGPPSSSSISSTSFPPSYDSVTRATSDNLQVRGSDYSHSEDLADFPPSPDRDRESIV

Activity [1]: 97%
Activity [2]: 107%
Structure (SMILES): CC(C)c1ccc(NC(=O)c2c(N3CCOCC3)ccnc2-c2ccc(Cl)cc2)cn1

Activity [3]: 124%
Activity [4]: 92%
Structure (SMILES): CC(C)c1ccc(NC(=O)c2c(-c3cc(F)ccc3F)cncc2N2CC[C@H](F)C2)cn1

Activity [1]: 271%
Activity [3]: 111%
Structure (SMILES): CC(C)c1ccc(NC(=O)c2c(-c3cccc(F)c3)ncnc2N2CC[C@H](F)C2)cn1

Activity [1]: 87%
Activity [3]: 80%
Structure (SMILES): CC(C)c1ccc(NC(=O)c2c(-c3ccn(C)n3)ncnc2N2CC[C@H](F)C2)cn1

Activity [1]: 111%
Activity [2]: 90%
Structure (SMILES): CC(C)c1ccc(NC(=O)c2c(-c3ccc(Cl)cc3)ncnc2N2CCC2)cn1

Activity [1]: 184%
Activity [2]: 131%
Structure (SMILES): CC(C)c1ccc(NC(=O)c2c(-c3ccc(Cl)cc3)ncnc2N2CCC(F)(F)C2)cn1

Activity [1]: 313%
Activity [2]: 699%
Structure (SMILES): CC(C)c1ccc(NC(=O)c2c(-c3ccc(Cl)cc3)cncc2N2CCOCC2)cn1

Activity [1]: 115%
Activity [3]: 80%
Structure (SMILES): CC(C)c1ccc(NC(=O)c2c(-c3ccoc3)ncnc2N2CC[C@H](F)C2)cn1

Activity [5]: 731%
Activity [6]: 198%
Activity [7]: 131%
Activity [8]: 115%
Activity [1]: 258%
Activity [9]: 774%
chromatographic logD [10]: 2.97
Activity [11]: 555%
solubility [12]: > 100 µg/mL
Activity [2]: 370%
Activity [13]: 113%
Structure (SMILES): CC(C)c1ccc(NC(=O)c2c(-c3ccc(Cl)cc3)ncnc2N2CCOCC2)cn1

Activity [6]: 332%
Activity [1]: 302%
Activity [14]: 255%
Activity [3]: 102%
Structure (SMILES): CC(C)c1ccc(NC(=O)c2c(-c3ccccc3)ncnc2N2CC[C@H](F)C2)cn1

Activity [1]: 99%
Activity [2]: 110%
Structure (SMILES): CC(C)c1ccc(NC(=O)c2c(-c3ccc(Cl)cc3)cccc2N2CCOCC2)cn1

Kp at 1 h [15]: 0.2
Activity [16]: 826%
Activity [17]: 94%
Activity [18]: 129%
Activity [6]: 1900%
Activity [19]: 102%
Activity [20]: 255%
concentration at 1 h [21]: 193 ng/g
Activity [22]: 1200%
concentration at 1 h [23]: 968 ng/mL
fraction unbound at 1 h [24]: 0.029
Activity [25]: 100%
efflux ratio at 1 h, 1 µM [26]: 1
Activity [3]: 492%
Activity [28]: 106%
Activity [4]: 176%
Drug uptake(free) [29]: 13 nM
Activity [13]: 144%
Structure (SMILES): CC(C)c1ccc(NC(=O)c2c(-c3cc(F)ccc3F)ccnc2N2CC[C@H](F)C2)cn1
Activity [27]: 108%
Activity [30]: 94%
